The source of these data is ChEMBL document CHEMBL4680108, “Ancistrolikokine E, a 5,8'-Coupled Naphthylisoquinoline Alkaloid, Eliminates the Tolerance of Cancer Cells to Nutrition Starvation by Inhibition of the Akt/mTOR/Autophagy Signaling Pathway” (2018).

For assay [1], the system named is PANC-1. Briefly: Inhibition of autophagy in human PANC-1 cells cultured in nutrient-deprived medium assessed as inhibition of LC3-2 expression at […] after 6 hrs by Western blot analysis relative to control. Format: functional. A general note: In western blotting, separated proteins are transferred to a membrane and probed.
The subject of assay [2] is PANC-1. Briefly: Anti-austerity activity against nutrient-deprived human PANC-1 cells assessed as cell death incubated for 24 hrs by WST-8 assay. The format is functional. The procedure, abridged: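 Human PANC-1 pancreatic cancer cells tested in parallel in nutrient-deprived medium (NDM) and in nutrient-rich DMEM. PC50 is the concentration that kills 50% of cells in NDM without toxicity in DMEM.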
A general note: Formazan colour is commonly taken as a measure of viable cells.

Molecules are shown by their SMILES.

As to `Cn1cnc(N)c2ncnc1-2` [3-METHYLADENINE], in the assay on PANC-1 [1], the “fold change (FC)” value worked out at 2.

For `COc1cc(C[C@H]2C(=O)OC[C@@H]2Cc2ccc(OC)c(OC)c2)ccc1O` [ARCTIGENIN], the PC50 in the assay on PANC-1 [2] amounted to 0.83 µM.
